KCNK3 block = human KCNK3 channel inhibition, primary screen | AID 602410 | O14649 | B-score at 10 µM | 0.84% of 340,000 active | CHO-KCNK3 thallium flux, FluxOR fluorescence; stronger effect = lower value;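 active = B-score under library mean minus 4 SD, starting fluorescence ratio at most library mean plus 5 SD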;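 also: more negative B-score means stronger inhibition of thallium flux through KCNK3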
KCNQ1 act = potentiators or activators of human KCNQ1 potassium channel | P51787 | CHO-K1 KCNQ1, thallium flux FluxOR fluorescence; stronger effect = higher value | B-score at 10 µM | 0.35% of 310,000 active;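 active = fluorescence ratio B-score, a plate-corrected score, at least three library SD, with initial intensity B-score within 5 SD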
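Medium – assay buffer, equal DMSO in all wells · Material – CHO-K1 cell line with stable KCNQ1 potassium channel expression · Signal – kinetic FluxOR thallium fluorescence, 10-s 1-Hz baseline, 110-s post-stimulus read · Compound – single concentration per compound, DMSO matched to controls · Schedule – 37 °C overnight plating, 90-min dark dye load, 20-min compound pretreatment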
PHOSPHO1 inh = inhibitors of human PHOSPHO1 phosphatase. Q8TCT1. recombinant PHOSPHO1, absorbance phosphatase assay. inhibition, % at 13.3 µM. 1.1% of 290,000 active; in the data active = inhibition above about 60%
Target sequence (Q8TCT1 whole entry, looked up): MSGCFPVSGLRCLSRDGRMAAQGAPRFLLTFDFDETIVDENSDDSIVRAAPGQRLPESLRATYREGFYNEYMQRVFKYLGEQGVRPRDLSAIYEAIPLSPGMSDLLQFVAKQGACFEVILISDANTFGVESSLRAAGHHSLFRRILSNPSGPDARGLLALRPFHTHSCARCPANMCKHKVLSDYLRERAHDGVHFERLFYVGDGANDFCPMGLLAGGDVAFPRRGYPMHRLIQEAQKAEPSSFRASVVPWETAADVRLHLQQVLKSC
KCNK9 inh = inhibitors of human KCNK9 two-pore domain potassium channel. HEK293 KCNK9, FluxOR thallium flux fluorescence; stronger effect = lower value. B-score at 10 µM. 1.2% of 310,000 active;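 active = ratio B-score over 3 SD below the library mean, with starting fluorescence within 5 SD of its mean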;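 also: negative B-score means less thallium flux so channel inhibition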
hERG protect = shields human hERG channel from block by proarrhythmic agents. CHO-hERG, FluxOR thallium flux, dofetilide IC70 present. activation (rescue from dofetilide block), less the hit threshold, % at 10 µM. 0.51% of 310,000 active. AID 1511;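 active = activation above the mean of controls blocked by dofetilide plus 5 SD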;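 also: thallium influx through hERG after potassium depolarization seen as dye fluorescence rise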
KCNQ1 block = blocks the human KCNQ1 potassium channel | P51787 | CHO-K1 KCNQ1, FluxOR thallium flux fluorescence; stronger effect = higher value | B-score at 10 µM | 1.3% of 310,000 active | AID 2642;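 active = compounds whose thallium flux B-score, printed positive for inhibition, exceeds three library SD while starting fluorescence stays within three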;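 also: channel opened by potassium depolarization with thallium stimulus after 20 min compound exposure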
The depositor's hits bear a star; i = inactive; . = not tested or not shown. Compounds with a hit are over-represented: about 4% of the library has one in this group of screens.

SMILES | KCNK3 block | KCNQ1 act | PHOSPHO1 inh | KCNK9 inh | hERG protect | KCNQ1 block
CCOC(=O)N1CCC(n2c(SCC(=O)OCc3ccccc3)nc3ccsc3c2=O)CC1 | -9.3* | i | 10 | i | -12 | i
CCN(C(=O)COC(=O)/C=C/c1c(C)nn(Cc2ccc(C)cc2)c1C)C1CCS(=O)(=O)C1 (stereo unspecified) | i | i | -4 | i | -14 | i
CC(=O)c1cc2cc(O)ccc2o1 | i | i | 89* | i | -5 | i
Cc1ccccc1NC(=S)Nn1cnnc1 | i | i | 9 | i | -8 | i
COc1cccc(/C=C/C(=O)c2cccc([N+](=O)[O-])c2)c1 | i | i | 3 | i | -6 | i
CCOC(=O)COc1ccc(Br)cc1C1NC(=O)NC(C)=C1C(=O)NCc1ccccc1 (stereo unspecified) | i | i | 0 | i | -4 | i
COC(=O)N=Nc1c(O)[nH]c2ccc(Br)cc12 | i | i | 33 | i | -10 | i
COc1ccc(-c2nn(-c3ccccc3)cc2/C=C/C(=O)N2CCN(c3ccccn3)CC2)cc1 | i | i | -24 | i | -33 | 6*
Cn1cc(SCC(=O)Nc2ccc3c(c2)OCO3)c2ccccc21 | i | i | 72* | i | -8 | i
O=C(Nc1ccccc1)Nc1ccc(C(=O)N2CCOCC2)cc1 | i | i | 41 | i | -13 | i
O=C(O)CSc1cc(C(F)(F)F)nc(-c2ccccn2)n1 | i | i | 30 | i | 39* | i
Cn1c(=O)c2c(ncn2CC(=O)OCc2ccccc2)n(C)c1=O | i | i | -9 | i | 5.3* | i
COc1cccc(CC2(CO)CCN(C(=O)NC3CCCCC3)CC2)c1 | i | i | 10 | i | 8.7* | i
O=C(/C=C/c1cccc(Cl)c1)N1CCC(Cc2ccccc2)CC1 | i | i | -2 | i | -9 | 8*
COc1ccc(/C(N)=N/OC(=O)c2ccc3c(c2)OCO3)cc1OC | i | i | 23 | i | 5.9* | i
CCSC1=NC2(CCCCC2)Nc2sc3c(c21)CCCC3 | i | i | 95* | i | -2 | i
O=C(CCl)N1CCN(CC(=O)N2CCCC2)CC1 | i | i | 42 | i | -5 | i
COc1ccc(NC(=O)c2ccccc2-c2ccccc2C(=O)O)cc1 | i | i | 27 | i | -2 | i
N#CCC(=O)Nc1ccc(C(=O)Nc2ccc3c(c2)OCO3)cc1 | i | . | . | . | . | .
CCC(C)n1c(SC(C)C#N)nc2ccccc2c1=O (stereo unspecified) | i | i | -5 | i | 5.0* | i
COc1ccc(Cl)cc1NC(=O)CSc1nc(N2CCOCC2)nc(N2CCOCC2)n1 | i | i | 33 | i | -14 | i
CCOC(=O)C1CCCN(C2CCN(Cc3nc(Cc4ccccc4)no3)CC2)C1 (stereo unspecified) | i | i | 44 | i | -10 | i
CCCCN(CCCC)CC(O)CN(c1cc([N+](=O)[O-])ccc1OC)S(=O)(=O)c1ccccc1 (stereo unspecified) | i | i | -9 | i | -15 | i
CCCCOc1ccc(Cc2n[nH]c(=S)n2N)cc1 | i | i | 79* | i | -8 | i
CC12CCC(C(=O)N(CSC(=S)N/N=C\c3ccccc3Cl)C1=O)C2(C)C (stereo unspecified) | i | 35* | 20 | i | -6 | i
SMILES | KCNK3 block | KCNQ1 act | PHOSPHO1 inh | KCNK9 inh | hERG protect | KCNQ1 block
Cc1ccc(NC(=O)Cn2c(=S)[nH]c3ccccc32)cc1 | i | i | 62* | i | -9 | i
O=C(Cc1ccc(-n2cnnn2)cc1)NC12CC3CC(CC(C3)C1)C2 | i | i | -16 | i | -3 | i
Cc1cccc(NC(=O)c2ccc(F)c(S(=O)(=O)N3CCC4(CC3)OCCO4)c2)c1 | i | i | 65* | i | -13 | i
C=CCO/N=C(/C)c1c(O)c(CC)c(-c2ccccc2)n(-c2ccccc2)c1=O | i | i | -4 | i | -6 | i
Cc1c(C(Nc2ccccn2)c2ccccc2)c(=O)n(-c2ccccc2)n1C (stereo unspecified) | i | i | -15 | i | -7 | i
COc1ccc2nc(NC(=S)NC(=O)c3ccco3)sc2c1 | i | 25* | 2 | i | 31* | i
O=C(/C=C/Nc1ccc(F)c(F)c1)c1ccc(Br)cc1 | i | i | -4 | i | -1 | i
COc1cc(NC(=O)c2ccc(Cl)cc2)c(Cl)cc1NC(=O)c1cccnc1 | i | i | 63* | i | -5 | i
CCCn1nc(C(=O)Nc2cccc(C(=O)OC)c2)c2ccccc2c1=O | i | i | 5 | i | -9 | i
O=S(=O)(c1cccc(NC(=S)N2CCN(c3ccccc3F)CC2)c1)C(F)F | i | i | -3 | i | -3 | i
C=CCn1c(Br)nc2c1c(=O)n(C)c(=O)n2C | i | i | -2 | i | -7 | i
CC(=O)Nc1cc(-c2ccccc2)ccc1O | i | i | 90* | i | -8 | i
CCOC(=O)c1c(C)[nH]c(C)c1S(=O)(=O)NCc1ccccc1OCC | i | i | 38 | i | -7 | i
O=[N+]([O-])c1ccccc1S(=O)(=O)N1CCc2ccccc2C1 | i | i | 6 | i | -8 | i
O=[N+]([O-])c1ccc(NC(=S)NCCc2ccc(F)cc2)cc1 | i | i | 46 | i | -49 | 6*
O=C(COC(=O)c1ccccc1)c1ccc(Br)cc1 | i | i | -25 | -6.8* | -4 | i
CCC(=O)N1N=C(c2cccs2)CC1c1ccc(C)cc1 (stereo unspecified) | i | i | 15 | i | 5.1* | i
O=C(CSc1nc2cc(Cl)ccc2s1)c1cc2ccccc2o1 | i | 21* | 102* | i | -2 | i
Cc1c(O)ccc2cc(S(=O)(=O)c3ccccc3)c(=O)oc12 | i | i | 29 | i | -11 | 11*
CCCn1c(-c2cccs2)nc2ccccc21 | i | i | 26 | i | -8 | i
CC(=O)c1ccc(NC(=S)Nc2cccc3ccccc23)cc1 | i | i | 31 | i | -5 | i
COc1ccc(C2CC(c3ccccc3)=NN2c2ccc(/C=N/NC(=O)c3ccncc3)cc2)cc1 (stereo unspecified) | i | i | 8 | i | -4 | 6*
Cc1c(Cl)c(C(=O)NNC(=S)Nc2ccccc2)nn1C | i | i | 66* | i | -8 | i
C=CCSC1=C(C#N)C(c2ccccc2OCC)C(C#N)C(=O)N1 (stereo unspecified) | i | i | 89* | i | -6 | i
CCC(C)NCC(O)(c1ccc(Cl)cc1)c1ccc(Cl)cc1 (stereo unspecified) | i | i | 40 | i | -10 | i
COc1cccc(NC(=O)CSc2nnc(-c3cccc(OC(C)C)c3)n2N)c1 | i | i | 88* | i | -11 | i
